Data on 19 molecules can be found in ChEMBL document CHEMBL2321789, “Discovery of Indenopyrazoles as a New Class of Hypoxia Inducible Factor (HIF)-1 Inhibitors” (ACS Med Chem Lett, 2013).

By IC50 is commonly meant the midpoint of a concentration-inhibition curve. As a reminder, the inhibition is the drop in the measured response relative to a control, in per cent.

One test has as its system PC-3. As to the kind of experiment: Cytotoxicity against human PC3 cells after 72 hrs by MTT assay. Type of test: functional, cell-based. Conditions: PC-3, 72 h. Summed up:
(§1)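 Cells exposed to compound at 0.1–30 μM for 72 h; viability read by MTT assay.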
A general note: Tetrazolium assays rely on reduction of a dye to a coloured formazan, in cell work by metabolically active cells.

Test [1] deals with HeLa. The test is described as follows: Cytotoxicity against human HeLa cells after 72 hrs by MTT assay. Type of test: functional, cell-based. Summed up:
as §1

The next test relates to HepG2. The test is described as follows: Cytotoxicity against human HepG2 cells after 72 hrs by MTT assay. The settings on record: HepG2, 72 h. Type of test: functional, cell-based. In short, it runs like this:
as §1

A further test concerns HCT-116. The test is described as follows: Cytotoxicity against human HCT116 cells after 72 hrs by MTT assay. Type of test: functional, cell-based. The settings on record: HCT-116, 72 h. Summed up:
as §1

Test [2] concerns the target T1, Hypoxia-inducible factor 1-alpha (Homo sapiens, UniProt Q16665). As to the kind of experiment: Inhibition of hypoxia-induced HIF1alpha transcriptional activity in human HeLa cells expressing HRE-Luc at 30 uM after 12 hrs by luciferase reporter gene assay. Type of test: cell-based. In short, it runs like this: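 Reporter HeLa cells stably carrying HRE-firefly luciferase plus CMV-renilla luciferase, incubated 12 h with compound under 1% oxygen. Supernatant removed, then dual luciferase assay. Triplicate samples, mean ± SD.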
Target sequence in this assay (Q16665 whole entry, looked up): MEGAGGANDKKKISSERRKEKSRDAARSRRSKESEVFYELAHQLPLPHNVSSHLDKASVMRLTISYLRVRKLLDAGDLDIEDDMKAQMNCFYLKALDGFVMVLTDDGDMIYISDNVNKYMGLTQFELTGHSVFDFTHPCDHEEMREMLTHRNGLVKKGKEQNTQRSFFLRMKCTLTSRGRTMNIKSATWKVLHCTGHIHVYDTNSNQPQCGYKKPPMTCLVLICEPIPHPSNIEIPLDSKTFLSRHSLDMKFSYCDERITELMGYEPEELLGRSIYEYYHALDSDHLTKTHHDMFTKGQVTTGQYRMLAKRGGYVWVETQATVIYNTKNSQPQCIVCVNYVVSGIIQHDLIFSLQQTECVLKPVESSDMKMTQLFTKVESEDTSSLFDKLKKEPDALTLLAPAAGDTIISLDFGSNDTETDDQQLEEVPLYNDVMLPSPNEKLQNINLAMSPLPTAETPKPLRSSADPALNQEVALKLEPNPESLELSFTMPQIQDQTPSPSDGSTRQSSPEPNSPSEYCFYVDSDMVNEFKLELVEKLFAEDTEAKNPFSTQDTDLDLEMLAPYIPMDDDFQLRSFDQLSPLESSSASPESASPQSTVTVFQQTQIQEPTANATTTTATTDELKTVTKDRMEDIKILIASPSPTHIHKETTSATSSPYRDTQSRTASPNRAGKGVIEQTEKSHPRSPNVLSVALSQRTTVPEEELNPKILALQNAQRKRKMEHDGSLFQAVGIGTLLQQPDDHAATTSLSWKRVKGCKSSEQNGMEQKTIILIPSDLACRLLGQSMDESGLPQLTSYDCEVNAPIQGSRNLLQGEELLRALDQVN
For orientation: In a reporter assay the amount or activity of a reporter protein is the signal.

For test [3], the target named is T1, Hypoxia-inducible factor 1-alpha. The test is described as follows: Inhibition of hypoxia-induced HIF1alpha transcriptional activity in human HeLa cells expressing HRE-Luc after 12 hrs by luciferase reporter gene assay. Type of test: cell-based.
Target sequence in this assay (Q16665 whole entry): as the sequence (Q16665 whole entry, looked up) above
Test [4] has as its system HeLa. The settings on record: Homo sapiens, 0.1 to 10 uM.
Test [5] has as its system HeLa. The settings on record: Homo sapiens, 1 uM.
For test [6], the system named is HeLa. Conditions: Homo sapiens, 0.001 to 1 uM.
The test system of test [7] is HeLa. As to the kind of experiment: Inhibition of hypoxia-induced HIF1alpha nuclear translocation in human HeLa cells at 30 uM after 4 hrs by immunofluorescence analysis. Type of test: functional, cell-based. In short, it runs like this: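 Under 1% oxygen, HeLa cells incubated 4 h with compound. HIF-1α localization imaged by immunofluorescence with specific antibody; nuclei stained with DAPI.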

Test [8] concerns HeLa. The test is described as follows: Inhibition of hypoxia-induced HIF1alpha accumulation in human HeLa cells at 30 uM after 4 hrs by Western blot analysis. Type of test: functional, cell-based. In short, it runs like this: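 HeLa cells under hypoxia (1% oxygen) treated with compound for 4 h at a range of concentrations. HIF-1α protein detected by immunoblot with specific antibody, tubulin as internal control.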
(Immunoblotting shows a protein as a band on a membrane.)

Calls of active or inactive are those of the source. The rule behind the calls is not given here.

For `COc1cccc2c1-c1[nH]nc(Nc3ccccc3)c1C2`, the 50% inhibitory concentration (IC50) with PC-3 is 3.2 µM; with HeLa [1], 0.57 µM; with HepG2, 0.75 µM; with HCT-116, 0.57 µM; in test [3], above 30 µM. In test [2], this molecule registered an inhibition of 3%.
As for `COc1ccc2c(c1)-c1n[nH]c(Nc3ccccc3)c1C2`, the IC50 is above 30 µM with PC-3; 13.4 µM with HeLa [1]; 15.4 µM in the test with HepG2; 1.5 µM in the test with HCT-116; above 30 µM in [3]. Further, the inhibition in test [2] stood at 18%.
Regarding `COc1ccc(Nc2n[nH]c3c2Cc2ccccc2-3)cc1`, the IC50 in the test on PC-3 worked out at 28.8 µM; in the test with HeLa [1], 2.6 µM; in the test with HepG2 it was 9.1 µM; with HCT-116, 3.1 µM; in test [3], 1.4 µM.
Consider `COc1cccc(Nc2n[nH]c3c2Cc2ccccc2-3)c1`, for which the 50% inhibitory concentration (IC50) is above 30 µM in the test with PC-3; 2.9 µM with HeLa [1]; 6.8 µM with HepG2; 2.2 µM with HCT-116; 6.1 µM in [3].
`c1ccc(Nc2[nH]nc3c2Cc2ccccc2-3)cc1` returned a concentration for half-maximal inhibition (IC50) in [3] above 30 µM.
Still for that read-out and setting: the value for `Nc1ccc(NC(=O)Nc2cccc3c2C(=O)c2c-3n[nH]c2-c2ccc3c(c2)OCO3)cc1` was 0.214 µM.
As for `c1ccc2c(c1)Cc1c-2n[nH]c1Nc1ccc2c(c1)OCO2`, the IC50 with PC-3 was determined as 23.7 µM; with HeLa [1], 5.8 µM; in the test with HepG2 it was 12.7 µM; in the test on HCT-116 it was 6.9 µM; in [3], 0.27 µM.
`COc1cccc2c1Cc1c-2n[nH]c1Nc1ccccc1`: the IC50 in the test with PC-3 was 21.7 µM; in the test with HeLa [1], 1.6 µM; in the test on HepG2, 5.2 µM; with HCT-116, 2.3 µM; in test [3], above 30 µM. In addition, in test [2], the inhibition was determined as 41%.
As for `c1ccc(Nc2n[nH]c3c2Cc2ccccc2-3)cc1`, the half-inhibitory concentration (IC50) in the test on PC-3 is above 30 µM; with HeLa [1] it was 17.6 µM; in the test on HepG2, 24.2 µM; with HCT-116 it was 17.5 µM. This molecule displayed an inhibition in test [2] of 0%.
Regarding `OCc1ccc(-c2nn(Cc3ccccc3)c3ccccc23)o1`, the IC50 in the test with PC-3 is above 30 µM; in the test on HeLa [1] it was 29.3 µM; with HepG2 it was 2.2 µM; in the test with HCT-116, 2.2 µM.
As to `COc1cc2c(cc1OC)-c1n[nH]c(Nc3ccccc3)c1C2`, the half-maximal inhibitory concentration (IC50) is 0.72 µM with PC-3; below 0.1 µM in the test with HeLa [1]; 0.24 µM with HepG2; below 0.1 µM with HCT-116; above 30 µM in test [3]. The inhibition in [2] turned out to be 0%.
As for `COc1cccc2c1Cc1c(Nc3ccc4c(c3)OCCO4)n[nH]c1-2`, the IC50 in the test with PC-3 was determined as 6.9 µM; in the test with HeLa [1], 2.1 µM; in the test on HepG2, 7 µM; in the test with HCT-116 it was 5.9 µM; in test [3], 0.034 µM.
The corresponding values for `COc1ccc(Nc2n[nH]c3c2Cc2ccccc2-3)cc1OC` are above 30 µM, 1.8 µM, 3.8 µM, 0.73 µM and 3.2 µM.
In the case of `c1ccc2c(c1)Cc1c-2n[nH]c1Nc1ccc2c(c1)OCCO2`, the concentration for half-maximal inhibition (IC50) in test [3] was determined as 0.014 µM.
Take `COc1ccc2c(c1)Cc1c-2n[nH]c1Nc1ccccc1`: the half-maximal inhibitory concentration (IC50) is below 0.1 µM in the test with PC-3; below 0.1 µM with HeLa [1]; below 0.1 µM in the test with HepG2; below 0.1 µM in the test with HCT-116; above 30 µM in test [3]. Also, the inhibition in test [2] stood at 28%.
With `c1ccc2c(c1)Cc1c(Nc3ccc4c(c3)OCCO4)n[nH]c1-2`, the 50% inhibitory concentration (IC50) in the test on PC-3 is 25.4 µM; in the test with HeLa [1], 1.8 µM; in the test on HepG2, 3.7 µM; in the test with HCT-116, 2.1 µM. In addition, the inhibition entry with HeLa [4], in the test with HeLa [5] and in the test on HeLa [6] was “inactive” each time.
In turn, `c1ccc(Nc2[nH]nc3c2Cc2cc4c(cc2-3)OCO4)cc1` gave a half-inhibitory concentration (IC50) in test [3] above 30 µM.
As for `c1ccc(Nc2n[nH]c3c2Cc2cc4c(cc2-3)OCO4)cc1`, the IC50 with PC-3 was found to be 22.3 µM; with HeLa [1], 8.5 µM; in the test with HepG2, 11.2 µM; in the test on HCT-116, 5.2 µM. Also, in test [2], the inhibition worked out at 28%.
Turning to `COC(=O)c1ccc(O)c(NC(=O)COc2ccc(C34CC5CC(CC(C5)C3)C4)cc2)c1`, the inhibition result with HeLa [7] and in the test on HeLa [8] was “Active” in each case. The IC50 in the test with PC-3 was above 30 µM; with HeLa [1] it was above 30 µM; in the test on HepG2, above 30 µM; with HCT-116, above 30 µM; in test [3], 21 µM.
